Data: ChEMBL document CHEMBL3751813, “Nonpeptidic Amphiphilic Xanthone Derivatives: Structure-Activity Relationship and Membrane-Targeting Properties” (J Med Chem, 2016)
Values after ≈ are worked out from the molar mass of the structure shown. Active and inactive are the calls of the source. The rule behind the calls is not given here.

Experiments:
[1] = Membrane permeabilization activity assessed as release of calcein from DOPE/DOPG liposomes at lipid:compound ratio of => 16 incubated for 30 mins by fluorescence assay; assay type: ADME; conditions: 0.5 h
Procedure, shortened: (§1)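 Freeze-thawed, extruded, then gel-filtered. Final lipid 50 µM with compound added from DMF (<0.2%). Fluorescence at ex 490/em 520 nm over 30 min; 0.1% Triton X-100 defined 100% lysis.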

[2] = Membrane permeabilization activity assessed as release of calcein from DOPC liposomes at lipid:compound ratio of => 16 incubated for 30 mins by fluorescence assay; assay type: ADME; conditions: 0.5 h; procedure, shortened: as §1
[3] = Membrane permeabilization activity assessed as release of calcein from DOPC liposomes at lipid:compound ratio of 4 incubated for 30 mins by fluorescence assay; assay type: ADME; conditions: 0.5 h; procedure, shortened: as §1
[4] = Membrane permeabilization activity assessed as release of calcein from DOPE/DOPG liposomes at lipid:compound ratio of 8 incubated for 30 mins by fluorescence assay; assay type: ADME; conditions: 0.5 h; procedure, shortened: as §1
[5] = Selectivity index, ratio of HC50 for hemolytic activity against New Zealand white rabbit RBC to MIC for clinical isolates of Staphylococcus aureus DM4001
[6] = Membrane permeabilization activity assessed as release of calcein from DOPC liposomes at lipid:compound ratio of 8 incubated for 30 mins by fluorescence assay; assay type: ADME; conditions: 0.5 h; procedure, shortened: as §1
Staphylococcus aureus [7] = test: Antibacterial activity against clinical isolates of Staphylococcus aureus DM4001R after 24 hrs by […]; assay type: functional
Staphylococcus aureus [8] = test: Induction of membrane permeabilization in clinical isolates of Staphylococcus aureus DM4001 at MIC by SYTOX green uptake assay; assay type: functional
Procedure, shortened: (§2)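 Exponential-phase cells washed twice in 20 mM PBS pH 7 and adjusted to OD620 0.09. Given 3 µM SYTOX Green and kept in the dark until fluorescence was stable, then compound added. Fluorescence followed in a stirred cuvette at ex 504/em 523 nm. Melittin 10 µg/mL was the positive control. Run at least twice; one run reported.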

Staphylococcus aureus [9] = test: Antibacterial activity against clinical isolates of methicillin-resistant Staphylococcus aureus DM9808R after 24 hrs by […]; assay type: functional
Staphylococcus aureus [10] = test: Induction of membrane permeabilization in clinical isolates of Staphylococcus aureus DM4001 assessed as ATP leakage at MIC incubated for 10 mins by firefly luciferase based luminometry analysis; assay type: functional
Procedure, shortened: (§3)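 Exponential-phase cells washed twice in 20 mM PBS pH 7 and set to OD620 0.3. Exposed 10 min at 37 °C, then spun at 4000 rpm for 5 min. Supernatant mixed with luciferase reagent (1 mM DTT, 0.5 mM D-luciferin, 1.25 µg/mL firefly luciferase). Luminescence read over 30 cycles.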

Bacillus cereus = test: Antibacterial activity against clinical isolates of Bacillus cereus ATCC 11778 after 24 hrs by […]; assay type: functional; conditions: ATCC 11778, 24 h
Staphylococcus aureus [11] = test: Induction of membrane permeabilization in clinical isolates of Staphylococcus aureus DM4001 at 10 uM measured for 200 sec by SYTOX green influx assay; assay type: functional, organism-based; procedure, shortened: as §2
Staphylococcus aureus [12] = test: Antibacterial activity against clinical isolates of methicillin-resistant Staphylococcus aureus DM21455 after 24 hrs by […]; assay type: functional; conditions: DM21455, 24 h
Staphylococcus aureus [13] = test: Induction of membrane disruption in clinical isolates of Staphylococcus aureus DM4001 assessed as membrane integrity incubated for 10 mins by live/dead baclight bacterial viability assay relative to control; assay type: functional; design: concentration or dose not given beside the values
Procedure, shortened: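 Exponential-phase cells washed in 0.9% saline, OD670 0.3, exposed to compound 10 min at room temperature. Pelleted, resuspended, then stained with SYTO 9 (10 µM) plus propidium iodide (60 µM) 15 min dark. Excitation 485 nm, emission 500–700 nm; green/red ratio converted to % damage using standards of 0–100% isopropanol-killed cells.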

[14] = Membrane permeabilization activity assessed as release of calcein from DOPE/DOPG large unilamellar vesicles at 0.125 to 0.5 compound:lipid ratio incubated for 30 mins by fluorescence assay; assay type: ADME; conditions: 0.5 h; procedure, shortened: as §1
[15] = Hemolytic activity against New Zealand white rabbit RBC after 1 hr by microplate reader analysis; assay type: ADME, cell-based, Oryctolagus cuniculus, Erythrocyte; conditions: rabbit red blood cells
Procedure, shortened: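 Rabbit RBCs spun from serum at 3,000 rpm for 10 min and washed twice in PBS. Mixed with compound in DMF at 4% v/v RBCs, 1 h at 37 °C. After centrifugation, hemoglobin in the supernatant read at 576 nm. 2% Triton X-100 was the positive control and 1% DMF the negative control.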

Staphylococcus aureus [16] = test: Induction of membrane permeabilization in clinical isolates of Staphylococcus aureus DM4001 at 50 uM by SYTOX green uptake assay; assay type: functional; procedure, shortened: as §2
Staphylococcus aureus [17] = test: Induction of membrane permeabilization in clinical isolates of Staphylococcus aureus DM4001 assessed as ATP leakage at 50 uM incubated for 10 mins by firefly luciferase based luminometry analysis; assay type: functional; procedure, shortened: as §3
[18] = Membrane permeabilization activity assessed as release of calcein from DOPE/DOPG liposomes at lipid:compound ratio of 4 incubated for 30 mins by fluorescence assay; assay type: ADME; conditions: 0.5 h; procedure, shortened: as §1
Staphylococcus aureus [19] = test: Induction of membrane permeabilization in clinical isolates of Staphylococcus aureus DM4001 by SYTOX green uptake assay; assay type: functional; procedure, shortened: as §2
Staphylococcus aureus [20] = test: Bactericidal activity against clinical isolates of methicillin resistant Staphylococcus aureus DM21455 assessed as log reduction in viability measured up to 300 mins by time kill kinetic study; assay type: functional, organism-based
Procedure, shortened: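 Colonies from 18–22 h TSA plates suspended in 0.31 mM phosphate buffer pH 7.2 at 10^5–10^6 CFU/mL. Treated at 1×, 2× and 4× MIC at 35 °C, sampled at 10 min, 30 min, 1 h, 2 h and 5 h. Ten-fold dilutions spread on MHA, 35 °C for 48–72 h, colonies counted. Detection limit 100 CFU/mL; bactericidal means 3-log drop versus untreated.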

[21] = Membrane permeabilization activity assessed as release of calcein from DOPC liposomes at 16 to 64 lipid:compound ratio incubated for 30 mins by fluorescence assay; assay type: ADME; conditions: 0.5 h

SMILES	Selectivity ratio [5]	MIC (Staphylococcus aureus [7]) [µg/mL]	MIC (Staphylococcus aureus [9]) [µg/mL]	MIC (Bacillus cereus) [µg/mL]	Activity (Staphylococcus aureus [11])	MIC (Staphylococcus aureus [12]) [µg/mL]	Activity (Staphylococcus aureus [13]) [%]	HC50 at 1 h [15] [µg/mL]	also measured
COc1c(O)cc2oc3cc(O)c(CC=C(C)C)c(O)c3c(=O)c2c1CC=C(C)C [MANGOSTIN]	4.5	2 (≈ 4.87 µM)	–	–	–	–	–	–	Activity [1]: < 10%; Activity [2]: < 10%; Activity [3]: 33.6%; Activity [4]: 16%; Activity [6]: 14.1%
CCN(CC)CCCCOc1cc2oc3cc(OCCCCN(CC)CC)c(OC)c(CC=C(C)C)c3c(=O)c2c(O)c1CC=C(C)C	50.4	0.39 (≈ 0.587 µM)	0.78 (≈ 1.17 µM)	3.12 (≈ 4.7 µM)	Active	0.39 (≈ 0.587 µM)	37.8	–	Activity [1]: > 70%; Activity [2]: > 70%; Activity (Staphylococcus aureus [8]): 61679 cps; Activity (Staphylococcus aureus [10]): 2.235 µM; Activity [14]: > 70%
CCCCN(CCCC)CCCCOc1cc2oc3cc(OCCCCN(CCCC)CCCC)c(OC)c(CC=C(C)C)c3c(=O)c2c(O)c1CC=C(C)C	–	> 50	> 50	> 50	–	> 50	–	> 200	Activity (Staphylococcus aureus [16]): 1768 cps; Activity (Staphylococcus aureus [17]): 763 nM
CCN(CC)CCCOc1cc2oc3cc(OCCCN(CC)CC)c(OC)c(CC=C(C)C)c3c(=O)c2c(O)c1CC=C(C)C	20.9	0.78 (≈ 1.22 µM)	0.78 (≈ 1.22 µM)	6.25 (≈ 9.81 µM)	Active	0.39 (≈ 0.612 µM)	46.2	–	–
CCN(CC)CCCCCCOc1cc2oc3cc(OCCCCCCN(CC)CC)c(OC)c(CC=C(C)C)c3c(=O)c2c(O)c1CC=C(C)C	17	1.56 (≈ 2.16 µM)	3.12 (≈ 4.33 µM)	3.12 (≈ 4.33 µM)	Active	1.56 (≈ 2.16 µM)	45.1	–	–
COc1c(O)cc2oc3cc(O)c(CCC(C)C)c(O)c3c(=O)c2c1CCC(C)C	–	> 50	> 50	> 50	–	> 50	–	> 200	Activity [1]: Not Active; Activity [2]: Not Active; Activity [3]: Not Active; Activity [4]: Not Active; Activity [6]: Not Active; Activity [18]: Not Active
CCN(CC)CCCCCCCCCCCCOc1cc2oc3cc(OCCCCCCCCCCCCN(CC)CC)c(OC)c(CC=C(C)C)c3c(=O)c2c(O)c1CC=C(C)C	–	> 50	> 50	> 50	inactive	> 50	99.9	> 200	Activity [14]: 60%
CCN(CC)CCCCOc1cc2oc3cc(OCCCCN(CC)CC)c(OC)c(CC=C(C)C)c3c(=O)c2c(OCCCCN(CC)CC)c1CC=C(C)C	–	12.5 (≈ 15.8 µM)	50 (≈ 63.1 µM)	50 (≈ 63.1 µM)	–	25 (≈ 31.6 µM)	–	> 200	Activity (Staphylococcus aureus [19]): 4305.1 cps
COc1c(OCCCCN(C)Cc2ccccc2)cc2oc3cc(OCCCCN(C)Cc4ccccc4)c(CC=C(C)C)c(O)c3c(=O)c2c1CC=C(C)C	–	> 50	> 50	> 50	–	> 50	–	> 200	Activity (Staphylococcus aureus [16]): 1778 cps; Activity (Staphylococcus aureus [17]): 574 nM
CCN(CC)CCCCCCCCCCOc1cc2oc3cc(OCCCCCCCCCCN(CC)CC)c(OC)c(CC=C(C)C)c3c(=O)c2c(O)c1CC=C(C)C	–	> 50	> 50	> 50	inactive	> 50	100	200	Activity [14]: > 70%
CCN(CC)CCOc1cc2oc3cc(OCCN(CC)CC)c(OC)c(CC=C(C)C)c3c(=O)c2c(O)c1CC=C(C)C	–	> 50	> 50	> 50	Active	> 50	64.1	> 200	–
CCN(CC)CCCCOc1ccc2c(=O)c3c(O)cc(OCCCCN(CC)CC)cc3oc2c1	–	> 50	> 50	> 50	–	> 50	–	> 200	Activity [1]: Not Active; Activity [2]: Not Active; Activity [3]: Not Active; Activity [4]: Not Active; Activity [6]: Not Active; Activity [18]: Not Active
COc1c(OCCCCN2CC[C@H](N(C)C)C2)cc2oc3cc(OCCCCN4CC[C@H](N(C)C)C4)c(CC=C(C)C)c(O)c3c(=O)c2c1CC=C(C)C	2.3	12.5 (≈ 16.7 µM)	6.25 (≈ 8.37 µM)	6.25 (≈ 8.37 µM)	–	6.25 (≈ 8.37 µM)	–	28.9	Activity (Staphylococcus aureus [16]): 58191 cps; Activity (Staphylococcus aureus [17]): 7962 nM
CCN(CC)CCCCCCCCOc1cc2oc3cc(OCCCCCCCCN(CC)CC)c(OC)c(CC=C(C)C)c3c(=O)c2c(O)c1CC=C(C)C	–	> 50	> 50	> 50	Active	> 50	95.5	53.1	Activity [14]: > 70%
CN[C@@H](CC(C)C)C(=O)N[C@H]1C(=O)N[C@@H](CC(N)=O)C(=O)N[C@H]2C(=O)N[C@H]3C(=O)N[C@H](C(=O)N[C@@H](C(=O)O)c4cc(O)cc(O)c4-c4cc3ccc4O)[C@H](O)c3ccc(c(Cl)c3)Oc3cc2cc(c3O[C@H]2O[C@@H](CO)[C@H](O)[C@@H](O)[C@@H]2O[C@@H]2C[C@@](C)(N)[C@@H](O)[C@@H](C)O2)Oc2ccc(cc2Cl)[C@H]1O	–	–	–	–	–	–	–	–	Activity (Staphylococcus aureus [20]): inactive
COc1c(OCCCCN(C)C)cc2oc3cc(OCCCCN(C)C)c(CC=C(C)C)c(O)c3c(=O)c2c1CC=C(C)C	10.3	3.12 (≈ 5.13 µM)	3.12 (≈ 5.13 µM)	6.25 (≈ 10.3 µM)	–	3.12 (≈ 5.13 µM)	–	32.1	Activity (Staphylococcus aureus [8]): 23925 cps; Activity (Staphylococcus aureus [10]): 3.769 µM; Activity [21]: Active
O=c1c2ccc(O)cc2oc2cc(O)cc(O)c12	–	> 50	> 50	> 50	–	> 50	–	> 200	Activity [1]: Not Active; Activity [2]: Not Active; Activity [3]: Not Active; Activity [4]: Not Active; Activity [6]: Not Active; Activity [18]: Not Active
CCN(CC)CCCCCOc1cc2oc3cc(OCCCCCN(CC)CC)c(OC)c(CC=C(C)C)c3c(=O)c2c(O)c1CC=C(C)C	9	1.56 (≈ 2.25 µM)	1.56 (≈ 2.25 µM)	6.25 (≈ 9.02 µM)	Active	0.78 (≈ 1.13 µM)	43	–	–
CCN(CCCCOc1cc2oc3cc(OCCCCN(CC)C(C)C)c(OC)c(CC=C(C)C)c3c(=O)c2c(O)c1CC=C(C)C)C(C)C	2.2	25 (≈ 36.1 µM)	12.5 (≈ 18 µM)	12.5 (≈ 18 µM)	–	25 (≈ 36.1 µM)	–	54.6	Activity (Staphylococcus aureus [8]): 97824 cps; Activity (Staphylococcus aureus [10]): 5.407 µM
